Data set [1] is described as follows: Stability of the compound in water-methanol mixture (1:1) assessed as drug recovery. As to conditions: buffer. In kind it is physicochemical.
Data set [2] in a line: Stability of the compound in rat plasma assessed as drug recovery. In kind it is ADME, cell-free.
Data set [3] in a line: Cmax in Sprague-Dawley rat plasma at 9.6 mg/kg, po administered as OPMS liquid formulation measured for 24 hrs by UPLC-MS/MS analysis. It is filed as ADME, organism-based. Further details: route oral, dose 9.6 mg/kg, time 24 hrs. An outline of the steps:
(§1)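 Jugular-cannulated male SD rats (225 ± 25 g, n = 4) were fasted 12–16 h and given one oral gavage of LKT (366 mg/kg) or OPMS liquid (0.8 mL/kg) in water at 4 mL/kg, with dosing normalized to MTG human equivalent dose. Plasma was sampled from predose to 24 h and measured by UPLC–MS/MS (LLOQ 1 ng/mL). Cmax and Tmax were read from the observed data; Cmax/dose was also reported. Mean ± SEM.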

The nature of data set [4]: Dose normalized Cmax in Sprague-Dawley rat plasma at 5.73 mg/kg, po administered as LKT formulation measured for 24 hrs by UPLC-MS/MS analysis. It is filed as ADME, organism-based. The note with it: in vivo. The gist of the method: as §1
Data set [5] in a line: Dose normalized AUC(0 to 24 hrs) in Sprague-Dawley rat plasma at 5.73 mg/kg, po administered as LKT formulation measured for 24 hrs by UPLC-MS/MS analysis. In kind it is ADME, organism-based. As to conditions: in vivo.
The nature of data set [6]: Dose normalized AUC(0 to 24 hrs) in Sprague-Dawley rat plasma at 9.6 mg/kg, po administered as OPMS liquid formulation measured for 24 hrs by UPLC-MS/MS analysis. It is filed as ADME, organism-based. The note with it: in vivo.
Data set [7] is described as follows: AUC(0 to 24 hrs) in Sprague-Dawley rat plasma at 9.6 mg/kg, po administered as OPMS liquid formulation measured for 24 hrs by UPLC-MS/MS analysis. In kind it is ADME, organism-based. The arrangement: route oral, time 24 hrs, dose 9.6 mg/kg.
Data set [8] is described as follows: Cmax in Sprague-Dawley rat plasma at 5.73 mg/kg, po administered as LKT formulation measured for 24 hrs by UPLC-MS/MS analysis. In kind it is ADME, organism-based. Further details: route oral, dose 5.73 mg/kg, time 24 hrs. The gist of the method: as §1
Data set [9] is described as follows: Dose normalized Cmax in rat plasma at 20 mg/kg, po administered as LKT formulation. As to conditions: in vivo. It is filed as ADME, organism-based.
A short description of data set [10]: Dose normalized AUC in rat plasma at 20 mg/kg, po administered as LKT formulation. In kind it is ADME, organism-based. The note with it: in vivo.
A short description of data set [11]: AUC(0 to 24 hrs) in Sprague-Dawley rat plasma at 5.73 mg/kg, po administered as LKT formulation measured for 24 hrs by UPLC-MS/MS analysis. The arrangement: route oral, time 24 hrs, dose 5.73 mg/kg. It is filed as ADME, organism-based.
Data set [12] in a line: Tmax in Sprague-Dawley rat plasma at 5.73 mg/kg, po administered as LKT formulation measured for 24 hrs by UPLC-MS/MS analysis. In kind it is ADME, organism-based. An outline of the steps: as §1
The conditions of data set [13]: rat, in vivo, po, 5.73 mg/kg, 24 h.
The target of a further data set is Cytochrome P450 2D6 (Homo sapiens, UniProt P10635). The data set can be described thus: Inhibition of CYP2D6 in human liver microsomes assessed as inhibition of dextromethorphan O-demethylation using dextromethorphan as substrate preincubated for 5 mins followed by NADPH addition by UPLC-MS/MS analysis. In kind it is ADME. A general note: Liver microsomes are vesicles of endoplasmic reticulum, rich in cytochrome P450 enzymes.

The nature of data set [14]: Dose normalized Cmax in Sprague-Dawley rat plasma at 9.6 mg/kg, po administered as OPMS liquid formulation measured for 24 hrs by UPLC-MS/MS analysis. In kind it is ADME, organism-based. The note with it: in vivo. The gist of the method: as §1
The nature of data set [15]: Tmax in Sprague-Dawley rat plasma at 9.6 mg/kg, po administered as OPMS liquid formulation measured for 24 hrs by UPLC-MS/MS analysis. In kind it is ADME, organism-based. An outline of the steps:
as §1

For data set [16] the following is noted: rat, in vivo, po, 9.6 mg/kg, 24 h.
Data set [17] in a line: AUC(0 to 24 hrs) in Sprague-Dawley rat plasma at 2.03 mg/kg, po administered as LKT formulation measured for 24 hrs by UPLC-MS/MS analysis. In kind it is ADME, organism-based. Further details: route oral, time 24 hrs, dose 2.03 mg/kg.
Data set [18] can be described thus: AUC(0 to 24 hrs) in Sprague-Dawley rat plasma at 2.24 mg/kg, po administered as OPMS liquid formulation measured for 24 hrs by UPLC-MS/MS analysis. It is filed as ADME, organism-based. The arrangement: route oral, time 24 hrs, dose 2.24 mg/kg.
A short description of data set [19]: Tmax in Sprague-Dawley rat plasma at 2.24 mg/kg, po administered as OPMS liquid formulation measured for 24 hrs by UPLC-MS/MS analysis. In kind it is ADME, organism-based. An outline of the steps:
as §1

A short description of data set [20]: Dose normalized Cmax in Sprague-Dawley rat plasma at 2.24 mg/kg, po administered as OPMS liquid formulation measured for 24 hrs by UPLC-MS/MS analysis. In kind it is ADME, organism-based. The note with it: in vivo. The gist of the method: as §1
Data set [21] can be described thus: Tmax in Sprague-Dawley rat plasma at 2.03 mg/kg, po administered as LKT formulation measured for 24 hrs by UPLC-MS/MS analysis. In kind it is ADME, organism-based. The gist of the method:
as §1

Data set [22] is described as follows: Cmax in Sprague-Dawley rat plasma at 2.03 mg/kg, po administered as LKT formulation measured for 24 hrs by UPLC-MS/MS analysis. It is filed as ADME, organism-based. Further details: route oral, dose 2.03 mg/kg, time 24 hrs. An outline of the steps:
as §1

Data set [23] can be described thus: Cmax in Sprague-Dawley rat plasma at 2.24 mg/kg, po administered as OPMS liquid formulation measured for 24 hrs by UPLC-MS/MS analysis. In kind it is ADME, organism-based. Further details: route oral, dose 2.24 mg/kg, time 24 hrs. An outline of the steps:
as §1

Data set [24] can be described thus: Dose normalized Cmax in Sprague-Dawley rat plasma at 2.03 mg/kg, po administered as LKT formulation measured for 24 hrs by UPLC-MS/MS analysis. It is filed as ADME, organism-based. The note with it: in vivo. The gist of the method:
as §1

Data set [25] in a line: Dose normalized AUC(0 to 24 hrs) in Sprague-Dawley rat plasma at 2.24 mg/kg, po administered as OPMS liquid formulation measured for 24 hrs by UPLC-MS/MS analysis. In kind it is ADME, organism-based. As to conditions: in vivo.
Data set [26] in a line: Dose normalized AUC(0 to 24 hrs) in Sprague-Dawley rat plasma at 2.03 mg/kg, po administered as LKT formulation measured for 24 hrs by UPLC-MS/MS analysis. It is filed as ADME, organism-based. The note with it: in vivo.
Data set [27] in a line: Plasma concentration in Sprague-Dawley rat at 1.77 mg/kg, po administered as OPMS liquid formulation measured within 1 hrs by UPLC-MS/MS analysis. It is filed as ADME, organism-based. An outline of the steps:
as §1

Data set [28] is described as follows: Cmax in Sprague-Dawley rat plasma at 1.77 mg/kg, po administered as OPMS liquid formulation measured for 24 hrs by UPLC-MS/MS analysis. In kind it is ADME, organism-based. Further details: route oral, time 24 hrs, dose 1.77 mg/kg. The gist of the method:
as §1

Data set [29] in a line: Tmax in Sprague-Dawley rat plasma at 1.77 mg/kg, po administered as OPMS liquid formulation measured for 24 hrs by UPLC-MS/MS analysis. It is filed as ADME, organism-based. The gist of the method:
as §1

Data set [30] is described as follows: Tmax in Sprague-Dawley rat plasma at 1.1 mg/kg, po administered as LKT formulation measured for 24 hrs by UPLC-MS/MS analysis. In kind it is ADME, organism-based. An outline of the steps:
as §1

Data set [31] in a line: Plasma concentration in Sprague-Dawley rat at 1.1 mg/kg, po administered as LKT formulation measured within 1 hrs by UPLC-MS/MS analysis. It is filed as ADME, organism-based. An outline of the steps:
as §1

Data set [32] is described as follows: Cmax in Sprague-Dawley rat plasma at 1.1 mg/kg, po administered as LKT formulation measured for 24 hrs by UPLC-MS/MS analysis. It is filed as ADME, organism-based. Further details: route oral, dose 1.1 mg/kg, time 24 hrs. The gist of the method: as §1

Some results are limits rather than exact numbers.

Sequence of Cytochrome P450 2D6 (P10635 whole entry): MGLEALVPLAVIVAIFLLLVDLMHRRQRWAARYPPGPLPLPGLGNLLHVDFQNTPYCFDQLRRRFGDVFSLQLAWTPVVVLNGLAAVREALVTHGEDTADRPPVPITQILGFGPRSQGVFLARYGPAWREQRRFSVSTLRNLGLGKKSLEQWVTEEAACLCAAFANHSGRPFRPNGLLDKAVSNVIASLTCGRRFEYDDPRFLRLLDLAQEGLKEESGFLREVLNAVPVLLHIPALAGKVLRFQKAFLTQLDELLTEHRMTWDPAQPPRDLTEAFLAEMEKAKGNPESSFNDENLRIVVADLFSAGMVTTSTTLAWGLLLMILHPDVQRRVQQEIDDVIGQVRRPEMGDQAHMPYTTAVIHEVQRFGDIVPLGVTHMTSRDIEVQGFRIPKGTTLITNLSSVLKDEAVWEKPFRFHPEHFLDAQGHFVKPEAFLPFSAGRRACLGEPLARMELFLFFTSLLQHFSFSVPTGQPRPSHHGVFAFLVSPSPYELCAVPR

As for `COC(=O)C1=CO[C@@H](C)[C@H]2CN3CC[C@]4(C(=O)Nc5ccccc54)[C@@H]3C[C@H]12`, the Drug recovery in data set [1] was greater than 80%; in data set [2], greater than 90%.
Take `CC[C@@H]1CN2CCc3c([nH]c4cccc(OC)c34)[C@@H]2C[C@@H]1/C(=C\OC)C(=O)OC`: the Cmax was found to be 112 ng/mL in data set [3] and 63.8 ng/mL in data set [8]. Moreover, the Cmax/dose in data set [4] came to 11.1 kg·ng/mL/mg; in [9], 46.5 ng/mL; in data set [14] it was 11.7 kg·ng/mL/mg. The AUC/dose came out at 83.7 kg·ng·h/mL/mg in [5], 136.1 kg·ng·h/mL/mg in data set [6] and 213.1 kg·ng·h/mL/mg in data set [10]. Further, the Drug recovery was greater than 80% in data set [1] and greater than 90% in data set [2]. The AUC(0-t) at 24 h is 1310 ng·h/mL in data set [7] and 480 ng·h/mL in data set [11]. Also, the figures for the Tmax in [12] and in data set [15] were 1.3 h and 3.1 h, respectively. Also, the Drug metabolism stood at 3.4% in data set [13] and 3.1% in data set [16]. On Cytochrome P450 2D6, the Ki came out at 1100 nM.
For `CC[C@@H]1CN2CCc3c([nH]c4cccc(OC)c34)[C@H]2C[C@@H]1/C(=C\OC)C(=O)OC`, the figures for the AUC(0-t) at 24 h in [17] and in [18] were 107 ng·h/mL and 223 ng·h/mL, respectively. Besides, the Tmax in data set [19] is 3.2 h; in [21] it was 1.8 h. The results for the Cmax/dose in data set [20] and in data set [24] were 10.8 kg·ng/mL/mg and 10.4 kg·ng/mL/mg, respectively. Moreover, the Drug recovery in data set [1] is reported as greater than 80%; in [2] it was greater than 90%. For the same compound, the Cmax was 21.1 ng/mL in data set [22] and 23.8 ng/mL in data set [23]. The AUC/dose in data set [25] turned out to be 101.2 kg·ng·h/mL/mg; in data set [26], 52.9 kg·ng·h/mL/mg.
For `C=C[C@H]1CN2CCc3c([nH]c4cccc(OC)c34)[C@@H]2C[C@@H]1/C(=C\OC)C(=O)OC`, the Drug recovery was greater than 80% in data set [1] and greater than 90% in [2]. The concentration at 1 h in [27] and in data set [31] was less than 1 ng/mL each time. Moreover, the figures for the Cmax in data set [28] and in data set [32] were 2 ng/mL and 5.3 ng/mL, respectively. For the same compound, the Tmax in data set [29] is 5 min; in data set [30], 0.167 h.

Usually Cmax stands for the maximum level reached in the sampled fluid or tissue. As a reminder, the AUC(0-t) is exposure summed from dosing to a finite time, without extrapolation to infinity. Low readings indicate low exposure, high ones high exposure. What is called Tmax is the time at which the peak concentration occurs. The Ki is the dissociation constant of the complex between target and ligand, obtained from inhibition or displacement.

For the origin of these results see ChEMBL document CHEMBL4834399, “Pharmacokinetics of Eleven Kratom Alkaloids Following an Oral Dose of Either Traditional or Commercial Kratom Products in Rats” (J Nat Prod, 2021).
